# Target: Potassium voltage-gated channel subfamily KQT member 2 (Rattus norvegicus) (UniProt O88943)
# Assay: Agonist activity at rat KCNQ2 channel expressed in CHO cells assessed as shift of half voltage of maximal activation at 0.1 uM by patch clamp method
# Type: cell-based
# Conditions: filed as agonist
# Outline: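 Whole-cell patch clamp at room temperature on CHO cells (DMEM/F12, 10% FBS) transiently co-transfected with EGFP and hKCNQ1, rKCNQ2, rKCNQ3 A278T, hKCNQ4 or hKCNQ5; KCNQ2/3 at 1:1 cDNA ratio. Pipette solution 145 mM KCl, 5 mM MgATP, pH 7.3; bath 140 mM NaCl, 5 mM KCl, pH 7.4, under perfusion. V1/2 from Boltzmann fits; I/I0 is current amplitude with versus without compound; n = 4−6.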
# Potassium voltage-gated channel subfamily KQT member 2 (Rattus norvegicus), sequence (O88943 whole entry): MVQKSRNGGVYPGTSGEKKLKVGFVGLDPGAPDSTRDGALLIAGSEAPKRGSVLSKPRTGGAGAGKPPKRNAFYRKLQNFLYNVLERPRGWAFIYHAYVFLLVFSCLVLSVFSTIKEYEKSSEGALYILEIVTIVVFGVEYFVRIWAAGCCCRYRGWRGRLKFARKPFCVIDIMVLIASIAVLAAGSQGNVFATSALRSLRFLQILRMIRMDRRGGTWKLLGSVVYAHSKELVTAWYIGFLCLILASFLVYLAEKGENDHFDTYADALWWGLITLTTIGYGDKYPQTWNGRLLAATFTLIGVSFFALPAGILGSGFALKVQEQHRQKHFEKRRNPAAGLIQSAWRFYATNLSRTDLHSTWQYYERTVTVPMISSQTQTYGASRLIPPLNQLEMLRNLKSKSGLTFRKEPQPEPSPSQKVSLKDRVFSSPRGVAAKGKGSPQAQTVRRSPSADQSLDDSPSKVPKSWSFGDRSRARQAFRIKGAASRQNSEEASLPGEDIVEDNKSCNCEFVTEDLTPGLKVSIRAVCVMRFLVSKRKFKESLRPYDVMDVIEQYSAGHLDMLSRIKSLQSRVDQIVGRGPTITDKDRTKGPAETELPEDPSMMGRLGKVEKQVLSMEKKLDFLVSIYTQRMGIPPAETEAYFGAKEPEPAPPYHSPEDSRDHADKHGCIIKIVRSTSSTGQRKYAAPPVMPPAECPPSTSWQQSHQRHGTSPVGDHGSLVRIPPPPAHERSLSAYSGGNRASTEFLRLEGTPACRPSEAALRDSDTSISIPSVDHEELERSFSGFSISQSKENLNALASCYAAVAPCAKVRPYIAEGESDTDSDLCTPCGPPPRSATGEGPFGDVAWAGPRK
compound,measurement,value
C#CCN(Cc1ccc(F)cc1)c1cc(C)c(NC(=O)OC)c(C)c1,Activity,-35.6 mV

# Source: ChEMBL document CHEMBL5149984, “Discovery of HN37 as a Potent and Chemically Stable Antiepileptic Drug Candidate” (J Med Chem, 2021)
